# Reference: ChEMBL document CHEMBL3108706, “Design, synthesis, and biological activity of novel dicoumarol glucagon-like peptide 1 conjugates” (J Med Chem, 2013)
# Activity calls are given as the source filed them. No cut-off for these calls is given here.
# Columns and labels:
# [1] = tested on: Rattus norvegicus; assay: Anticoagulant activity in Sprague-Dawley rat assessed as prothombin time at 25 nmol/kg, iv administered for 6 days measured on day 7 by coagulometric analysis (reference value: 13.5 +/- 0.32 secs); type: functional
# [2] = tested on: Mus musculus; assay: Hypoglycemic activity in C57BL/6J-m+/+Leprdb (db/db) mouse assessed as reduction of plasma glucose level at 25 nmol/kg, ip administered 0.5 hrs prior to glucose challenge measured at 21.5 hrs by IPGTT (reference value: >30 mM); type: functional
# [3] = tested on: Rattus norvegicus; assay: AUC (0 to infinity) in Sprague-Dawley rat at 15 nmol/kg, sc by LC-MS/MS analysis; type: ADME, organism-based, Plasma; design: dose 15 nmol/kg, route subcutaneous, time infinity; details: in vivo
# [4] = tested on: Rattus norvegicus; assay: Anticoagulant activity in Sprague-Dawley rat assessed as activated […] time at 25 nmol/kg, iv administered for 6 days measured on day 7 by coagulometric analysis (reference value: 26.5 +/- 0.81 secs); type: functional
# [5] = tested on: Rattus norvegicus; assay: Antidiabetic activity in Sprague-Dawley rat assessed as reduction of plasma glucose level at 25 nmol/kg, ip administered 0.5 hrs prior to glucose challenge measured at 15 to 60 mins by OGTT; type: functional, organism-based
# [6] = Cmax in Sprague-Dawley rat at 15 nmol/kg, sc by LC-MS/MS analysis; type: ADME, organism-based; design: dose 15 nmol/kg, route subcutaneous; details: in vivo
# [7] = tested on: Rattus norvegicus; assay: Antidiabetic activity in Sprague-Dawley rat assessed as increase of plasma insulin level at 25 nmol/kg, ip administered 0.5 hrs prior to glucose challenge measured for 120 mins by ELISA; type: functional, organism-based
# Procedure, shortened: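 SD rats (200−250 g, n = 6/group) were fasted 12 h and given compound ip (25 nmol/kg) or saline 0.5 h before oral glucose (10 g/kg). Tail-vein blood glucose was read with a meter at −30, 0, 15, 30, 45, 60, 90, 120 and 180 min. Insulin was measured by rat insulin ELISA. Mean ± SD.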
# [8] = tested on: Rattus norvegicus; assay: Antidiabetic activity in Sprague-Dawley rat assessed as increase of plasma insulin level at 25 nmol/kg, ip administered 0.5 hrs prior to glucose challenge measured at 45 mins by ELISA; type: functional
# [9] = tested on: Mus musculus; assay: Hypoglycemic activity in C57BL/6J-m+/+Leprdb (db/db) mouse assessed as reduction of plasma glucose level at 25 nmol/kg, ip administered 0.5 hrs prior to glucose challenge measured after 18 to 21 hrs by IPGTT (reference value: >30 mM); type: functional
# [10] = tested on: Rattus norvegicus; assay: Antidiabetic activity in Sprague-Dawley rat assessed as reduction of plasma glucose level at 25 nmol/kg, ip administered 0.5 hrs prior to glucose challenge by OGTT (reference value: 13.32 +/- 1.84 mM); type: functional
# [11] = tested on: Mus musculus; assay: Hypoglycemic activity in C57BL/6J-m+/+Leprdb (db/db) mouse assessed as time required to reduce plasma glucose level below 8.35 mM at 150 nmol/kg, ip administered for 0.5 hrs; type: functional
# Procedure, shortened: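 Non-fasted male db/db mice (7 weeks, free access to food and water) got a single ip injection (25 or 150 nmol/kg) or saline. Glucose AUC0−48h and the time for glucose to return below 8.35 mM were derived. Mean ± SD, n = 6.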
# [12] = Tmax in Sprague-Dawley rat at 15 nmol/kg, sc by LC-MS/MS analysis; type: ADME, organism-based; details: in vivo
# [13] = Elimination half life in Sprague-Dawley rat at 15 nmol/kg, sc by LC-MS/MS analysis; type: ADME, organism-based; details: in vivo, read-out: beta t1/2 (converted)
# [14] = tested on: Rattus norvegicus; assay: Anticoagulant activity in Sprague-Dawley rat assessed as activated […] time at 150 nmol/kg, iv administered for 6 days measured on day 7 by coagulometric analysis (reference value: 26.5 +/- 0.81 secs); type: functional
# [15] = tested on: Rattus norvegicus; assay: Anticoagulant activity in Sprague-Dawley rat assessed as prothombin time at 150 nmol/kg, iv administered for 6 days measured on day 7 by coagulometric analysis (reference value: 13.5 +/- 0.32 secs); type: functional
# [16] = molecular target: Glucagon-like peptide 1 receptor (Homo sapiens, UniProt P43220); assay: Activation of human GLP-1 receptor overexpressed in HEK293 cells assessed as cAMP accumulation after 20 mins by HTRF assay; type: functional, cell-based
# [17] = Half life in Sprague-Dawley rat plasma at 1000 ng/mL by LC-MS/MS analysis; type: ADME, cell-free
# [18] = molecular target: albumin (Homo sapiens, UniProt P02768); assay: Binding affinity to human serum albumin at 100 ug/mL after 3 hrs relative to control; type: ADME; details: read-out: PB (converted)
# Procedure, shortened: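 Peptide at 100 μg/mL in PBS (50 μL) was incubated with HSA-conjugated Sepharose resin for 3 h at 25 °C, then centrifuged (1000 rpm, 10 min). Unbound peptide in the supernatant was quantified by micro BCA assay. Nonspecific adsorption was corrected with NHS-inactivated, albumin-free resin.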
# [19] = tested on: Rattus norvegicus; assay: Antidiabetic activity in Sprague-Dawley rat assessed as increase of plasma insulin level at 25 nmol/kg, ip administered 0.5 hrs prior to glucose challenge measured at 15 mins by ELISA; type: functional
# [20] = tested on: Mus musculus; assay: Hypoglycemic activity in C57BL/6J-m+/+Leprdb (db/db) mouse assessed as reduction of plasma glucose level at 25 nmol/kg, ip administered 0.5 hrs prior to glucose challenge measured at 21.5 to 24 hrs by IPGTT; type: functional, organism-based
# [21] = Mean residence time in Sprague-Dawley rat at 15 nmol/kg, sc by LC-MS/MS analysis; type: ADME, organism-based; details: in vivo
# [22] = tested on: Mus musculus; assay: Hypoglycemic activity in C57BL/6J-m+/+Leprdb (db/db) mouse assessed as reduction of plasma glucose level at 25 nmol/kg, ip administered 0.5 hrs prior to glucose challenge measured up to 17 hrs by IPGTT (reference value: >30 mM); type: functional
# [23] = tested on: Mus musculus; assay: Hypoglycemic activity in C57BL/6J-m+/+Leprdb (db/db) mouse assessed as time required to reduce plasma glucose level below 8.35 mM at 25 nmol/kg, ip administered for 0.5 hrs; type: functional
# Procedure, shortened: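 Non-fasted male db/db mice (7 weeks, free access to food and water) got a single ip injection (25 or 150 nmol/kg) or saline. Mean ± SD, n = 6.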
# [24] = tested on: Rattus norvegicus; assay: Anticoagulant activity in Sprague-Dawley rat assessed as thombin time at 150 nmol/kg, iv administered for 6 days measured on day 7 by coagulometric analysis (reference value: 19.38 +/- 0.72 secs); type: functional
# [25] = tested on: Rattus norvegicus; assay: Anticoagulant activity in Sprague-Dawley rat assessed as thombin time at 25 nmol/kg, iv administered for 6 days measured on day 7 by coagulometric analysis (reference value: 19.38 +/- 0.72 secs); type: functional
# albumin, sequence (P02768 whole entry): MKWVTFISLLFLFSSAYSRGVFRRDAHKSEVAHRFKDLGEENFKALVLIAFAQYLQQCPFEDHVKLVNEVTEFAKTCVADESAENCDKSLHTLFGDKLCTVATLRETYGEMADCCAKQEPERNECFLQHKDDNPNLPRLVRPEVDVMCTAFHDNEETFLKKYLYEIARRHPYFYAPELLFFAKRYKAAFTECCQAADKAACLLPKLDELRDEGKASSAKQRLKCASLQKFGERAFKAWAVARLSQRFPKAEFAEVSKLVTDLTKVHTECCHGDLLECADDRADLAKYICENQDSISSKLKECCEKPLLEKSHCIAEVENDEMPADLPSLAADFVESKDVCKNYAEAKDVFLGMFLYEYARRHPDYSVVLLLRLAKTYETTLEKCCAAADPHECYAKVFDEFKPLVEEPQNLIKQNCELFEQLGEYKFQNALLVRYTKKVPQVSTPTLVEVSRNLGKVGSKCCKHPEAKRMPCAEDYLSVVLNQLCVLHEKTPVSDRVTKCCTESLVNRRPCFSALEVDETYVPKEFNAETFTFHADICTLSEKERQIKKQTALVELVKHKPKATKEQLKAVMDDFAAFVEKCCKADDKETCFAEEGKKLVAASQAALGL
# Glucagon-like peptide 1 receptor, sequence (P43220 whole entry): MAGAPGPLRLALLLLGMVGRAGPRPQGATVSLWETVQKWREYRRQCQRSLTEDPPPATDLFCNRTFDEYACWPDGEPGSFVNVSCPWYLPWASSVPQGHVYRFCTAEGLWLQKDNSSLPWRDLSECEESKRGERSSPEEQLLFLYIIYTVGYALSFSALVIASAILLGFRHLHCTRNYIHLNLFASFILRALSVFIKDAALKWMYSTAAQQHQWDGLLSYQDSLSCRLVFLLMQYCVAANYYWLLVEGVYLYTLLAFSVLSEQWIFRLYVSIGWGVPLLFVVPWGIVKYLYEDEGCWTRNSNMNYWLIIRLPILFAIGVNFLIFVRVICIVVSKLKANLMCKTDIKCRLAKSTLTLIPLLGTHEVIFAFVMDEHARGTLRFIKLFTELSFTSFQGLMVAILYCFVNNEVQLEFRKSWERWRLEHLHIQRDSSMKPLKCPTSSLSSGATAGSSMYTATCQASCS
Compound,AUC [3] [µg·h/mL],Activity [5],Cmax [6] [µg/mL],Activity [7],Activity [8] [pM],Activity [10] [mM],Tmax [12] [h],half-life [13] [h],EC50 [16] [pM],half-life at 1000 ng/mL [17] [h],"fraction unbound at 3 h, 100 ug/mL [18]",Activity [19] [pM],MRT [21] [h],Time [23] [h],further results
CC[C@H](C)[C@H](NC(=O)[C@H](Cc1ccccc1)NC(=O)[C@H](CCC(=O)O)NC(=O)[C@H](CCCCN)NC(=O)[C@H](C)NC(=O)[C@H](C)NC(=O)[C@H](CCC(N)=O)NC(=O)CNC(=O)[C@H](CCC(=O)O)NC(=O)[C@H](CC(C)C)NC(=O)[C@H](Cc1ccc(O)cc1)NC(=O)[C@H](CO)NC(=O)[C@H](CO)NC(=O)[C@@H](NC(=O)[C@H](CC(=O)O)NC(=O)[C@H](CO)NC(=O)[C@@H](NC(=O)[C@H](Cc1ccccc1)NC(=O)[C@@H](NC(=O)CNC(=O)[C@H](CCC(=O)O)NC(=O)CNC(=O)[C@@H](N)Cc1cnc[nH]1)[C@@H](C)O)[C@@H](C)O)C(C)C)C(=O)N[C@@H](C)C(=O)N[C@@H](Cc1c[nH]c2ccccc12)C(=O)N[C@@H](CC(C)C)C(=O)N[C@H](C(=O)N[C@@H](CCCCN)C(=O)NCC(=O)N[C@@H](CCCNC(=N)N)C(=O)N[C@@H](CSC1CC(=O)N(CCCCCCCCCCCC(=O)Nc2ccc(C(c3c(O)c4ccccc4oc3=O)c3c(O)c4ccccc4oc3=O)cc2)C1=O)C(N)=O)C(C)C (some centres undefined),36.8,Active,0.907,Active,524.26,7.8,1.3,18.8,24.2,55.8,0.06,1052.22,29.8,22.5,PT [1]: 13.39 s; Activity [2]: 16.25 mM; APTT [4]: 26.76 s; Activity [9]: <16 mM; Time [11]: 30.4 h; APTT [14]: 26.48 s; PT [15]: 13.53 s; Activity [20]: Active; Activity [22]: <12 mM; TT [24]: 19.8 s; TT [25]: 19.4 s
CC[C@H](C)[C@H](NC(=O)[C@H](Cc1ccccc1)NC(=O)[C@H](CCC(=O)O)NC(=O)[C@H](CCCCN)NC(=O)[C@H](C)NC(=O)[C@H](C)NC(=O)[C@H](CCC(N)=O)NC(=O)CNC(=O)[C@H](CCC(=O)O)NC(=O)[C@H](CC(C)C)NC(=O)[C@H](Cc1ccc(O)cc1)NC(=O)[C@H](CO)NC(=O)[C@H](CO)NC(=O)[C@@H](NC(=O)[C@H](CC(=O)O)NC(=O)[C@H](CO)NC(=O)[C@@H](NC(=O)[C@H](Cc1ccccc1)NC(=O)[C@@H](NC(=O)CNC(=O)[C@H](CCC(=O)O)NC(=O)CNC(=O)[C@@H](N)Cc1cnc[nH]1)[C@@H](C)O)[C@@H](C)O)C(C)C)C(=O)N[C@@H](C)C(=O)N[C@@H](Cc1c[nH]c2ccccc12)C(=O)N[C@@H](CC(C)C)C(=O)N[C@H](C(=O)N[C@@H](CS)C(=O)NCC(=O)N[C@@H](CCCNC(=N)N)C(N)=O)C(C)C,,,,,,,,,4.9,0.6,0.939,,,,
CC[C@H](C)[C@H](NC(=O)[C@H](Cc1ccccc1)NC(=O)[C@H](CCC(=O)O)NC(=O)[C@H](CCCCN)NC(=O)[C@H](C)NC(=O)[C@H](C)NC(=O)[C@H](CCC(N)=O)NC(=O)CNC(=O)[C@H](CCC(=O)O)NC(=O)[C@H](CC(C)C)NC(=O)[C@H](Cc1ccc(O)cc1)NC(=O)[C@H](CO)NC(=O)[C@H](CS)NC(=O)[C@@H](NC(=O)[C@H](CC(=O)O)NC(=O)[C@H](CO)NC(=O)[C@@H](NC(=O)[C@H](Cc1ccccc1)NC(=O)[C@@H](NC(=O)CNC(=O)[C@H](CCC(=O)O)NC(=O)CNC(=O)[C@@H](N)Cc1cnc[nH]1)[C@@H](C)O)[C@@H](C)O)C(C)C)C(=O)N[C@@H](C)C(=O)N[C@@H](Cc1c[nH]c2ccccc12)C(=O)N[C@@H](CC(C)C)C(=O)N[C@H](C(=O)N[C@@H](CCCCN)C(=O)NCC(=O)N[C@@H](CCCNC(=N)N)C(N)=O)C(C)C,,,,,,,,,6.4,1.1,0.922,,,,
CCCCCCCCCCCCCCCC(=O)N[C@@H](CCC(=O)NCCCC[C@H](NC(=O)[C@H](C)NC(=O)[C@H](C)NC(=O)[C@H](CCC(N)=O)NC(=O)CNC(=O)[C@H](CCC(=O)O)NC(=O)[C@H](CC(C)C)NC(=O)[C@H](Cc1ccc(O)cc1)NC(=O)[C@H](CO)NC(=O)[C@H](CO)NC(=O)[C@@H](NC(=O)[C@H](CC(=O)O)NC(=O)[C@H](CO)NC(=O)[C@@H](NC(=O)[C@H](Cc1ccccc1)NC(=O)[C@@H](NC(=O)CNC(=O)[C@H](CCC(=O)O)NC(=O)[C@H](C)NC(=O)[C@@H](N)Cc1cnc[nH]1)[C@@H](C)O)[C@@H](C)O)C(C)C)C(=O)N[C@@H](CCC(=O)O)C(=O)N[C@@H](Cc1ccccc1)C(=O)N[C@H](C(=O)N[C@@H](C)C(=O)N[C@@H](Cc1c[nH]c2ccccc12)C(=O)N[C@@H](CC(C)C)C(=O)N[C@H](C(=O)N[C@@H](CCCNC(=N)N)C(=O)NCC(=O)N[C@@H](CCCNC(=N)N)C(=O)NCC(=O)O)C(C)C)[C@@H](C)CC)C(=O)O [LIRAGLUTIDE],18.1,Active,0.902,Active,425.34,8.3,1.51,12.5,,17.1,0.087,992.08,18.3,19,
